Assay results reported in publication PMC7383886 (Diabetes, Obesity & Metabolism, 2020).

Experiments:
[1] = tested on: patients with type 2 diabetes inadequately controlled on metformin; experiment: HbA1c, phase 2 trial LIBERATE 204; format: in vivo, human
Outline: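 HbA1c was assessed at week 17, after 16 weeks of double-blind sc treatment on background metformin. Dosing was 4 mg weekly for 4 weeks, 8 mg on day 29, then the assigned dose every 28 days; placebo was matched. The proportion reaching HbA1c <53 mmol/mol (<7%) was compared with placebo by Fisher's exact test in the full analysis set.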

[2] = tested on: patients with type 2 diabetes inadequately controlled on metformin; experiment: Fasting plasma glucose; format: in vivo, human; conditions: mean (SD)
Outline: (§1)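 Adults 18–<75 y with T2D on stable metformin (≥1500 mg/d or maximum tolerated dose) had HbA1c 53–86 mmol/mol and BMI <40. They received double-blind sc test compound or placebo (0.53 mL prefilled syringe): 4 mg weekly on days 1, 8, 15 and 22, 8 mg on day 29, then the assigned dose on days 57 and 85. Measured at baseline and week 17 in the full analysis set; change analysed by MMRM (LS means, 95.1% CIs).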

[3] = tested on: patients with type 2 diabetes inadequately controlled on metformin; experiment: Seven-point glucose profile; format: in vivo, human; conditions: full analysis set n = 52, mean (SD)
Outline: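 Patients self-measured glucose with a provided glucometer for a seven-point profile: 90 min pre- and postprandial readings plus bedtime, recorded in a diary. Mean daily glucose was derived from this profile. Dosing was double-blind sc, with metformin continued: 4 mg weekly ×4, 8 mg on day 29, then the assigned monthly dose on days 57 and 85. Full analysis set; change to week 17 analysed by MMRM with 95.1% CIs.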

[4] = tested on: patients with type 2 diabetes inadequately controlled on metformin; experiment: Body weight, LIBERATE 204; format: in vivo, human; conditions: mean (SD)
Outline: as §1

[5] = tested on: patients with type 2 diabetes inadequately controlled on metformin; experiment: Treatment-emergent adverse events and hypoglycaemia, LIBERATE 204; format: in vivo, human
Outline: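 Safety set comprised all patients receiving any study drug, grouped by treatment actually received; analysed descriptively. TEAEs were adverse events starting or worsening on or after the first dose. Hypoglycaemia AEs required confirmed blood glucose <3.9 mmol/L (<70 mg/dL), coded by MedDRA 16.1. Injection-site reactions and symptomatic hypoglycaemic episodes came from patient diaries. Dosing was double-blind sc on background metformin.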

[6] = tested on: patients with type 2 diabetes inadequately controlled on metformin; experiment: Anti-efpeglenatide antibodies, enzyme-linked immunosorbent assay; format: in vivo, human; conditions: log 2-expressed titre of at least 2
Outline: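 Anti-drug antibodies in patient blood samples were detected by ELISA with an absorbance plate read-out, validated at a central laboratory. Treatment-emergent antibodies were evaluated in the safety set of patients on double-blind sc dosing with background metformin.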

[7] = tested on: patients with type 2 diabetes inadequately controlled on metformin; experiment: Neutralizing antibodies, cell-based cAMP-Glo assay; format: in vivo, human; conditions: any patient at any time
Outline: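 Neutralizing activity of anti-drug antibodies in patient samples was tested in a cell-based assay. Antibody-mediated inhibition of intracellular cAMP was read by cAMP-Glo luminescence; the assay was validated at a central laboratory. Patients received double-blind sc test compound or placebo.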

[8] = tested on: patients with type 2 diabetes inadequately controlled on metformin; experiment: Vital signs, LIBERATE 204; format: in vivo, human; conditions: any post-baseline time point from week 2 to week 17 or at follow-up (week 23)
[9] = tested on: patients with T2D who were drug-naïve or on metformin; conditions: 4 mg once weekly; 12 weeks; EXCEED; cited from earlier work
[10] = 8 mg once monthly sc, full analysis set n = 52
[11] = 12 mg once monthly sc, full analysis set n = 52
[12] = 16 mg once monthly sc, full analysis set n = 52
[13] = overall (8, 12 and 16 mg once monthly sc), full analysis set n = 156
[14] = 8 mg once monthly sc, safety set n = 52
[15] = 12 mg once monthly sc, safety set n = 52
[16] = 16 mg once monthly sc, safety set n = 53
[17] = overall (8, 12 and 16 mg once monthly sc), safety set n = 157

Substance: efpeglenatide
- Patients with HbA1c <53 mmol/mol (7%) at Week 17 [1, 10]: 26 (50.0) n (%)
- Patients with HbA1c <53 mmol/mol (7%) at Week 17 [1, 11]: 26 (50.0) n (%)
- Patients with HbA1c <53 mmol/mol (7%) at Week 17 [1, 12]: 24 (46.2) n (%)
- Patients with HbA1c <53 mmol/mol (7%) at Week 17 [1, 13]: 76 (48.7) n (%)
- FPG at Week 17 [2, 10]: 7.86 (2.28) mmol/L
- FPG at Week 17 [2, 11]: 8.09 (2.28) mmol/L
- FPG at Week 17 [2, 12]: 7.76 (1.93) mmol/L
- FPG at Week 17 [2, 13]: 7.90 (2.16) mmol/L
- Mean daily glucose at Week 17 ([3]; 8 mg once monthly sc): 8.76 (2.13) mmol/L
- Mean daily glucose at Week 17 ([3]; 12 mg once monthly sc): 8.89 (2.50) mmol/L
- Mean daily glucose at Week 17 ([3]; 16 mg once monthly sc): 8.49 (1.43) mmol/L
- Body weight at Week 17 [4, 10]: 89.98 (18.12) kg
- Body weight at Week 17 [4, 11]: 91.87 (15.31) kg
- Body weight at Week 17 [4, 12]: 85.72 (15.58) kg
- Body weight at Week 17 [4, 13]: 89.26 (16.49) kg
- Any TEAE [5, 14]: 43 (82.7) n (%)
- Any TEAE leading to discontinuation [5, 14]: 6 (11.5) n (%)
- Injection-site reaction [5, 14]: 4 (7.7) n (%)
- SAEs: Any [5, 14]: 0 (0.0) n (%)
- SAEs: GI disorders [5, 14]: 0 (0.0) n (%)
- SAEs: Injury, poisoning and procedural complications [5, 14]: 0 (0.0) n (%)
- SAEs: Neoplasms: benign, malignant and unspecified [5, 14]: 0 (0.0) n (%)
- SAEs: Nervous system disorders [5, 14]: 0 (0.0) n (%)
- SAEs: Psychiatric disorders [5, 14]: 0 (0.0) n (%)
- TEAE: Diarrhoea [5, 14]: 9 (17.3) n (%)
- TEAE: GI disorders [5, 14]: 26 (50.0) n (%)
- TEAE: Nausea [5, 14]: 14 (26.9) n (%)
- TEAE: Vomiting [5, 14]: 8 (15.4) n (%)
- Any TEAE [5, 15]: 43 (82.7) n (%)
- Any TEAE leading to discontinuation [5, 15]: 7 (13.5) n (%)
- Injection-site reaction [5, 15]: 4 (7.7) n (%)
- SAEs: Any [5, 15]: 5 (9.6) n (%)
- SAEs: GI disorders [5, 15]: 1 (1.9) n (%)
- SAEs: Injury, poisoning and procedural complications [5, 15]: 1 (1.9) n (%)
- SAEs: Neoplasms: benign, malignant and unspecified [5, 15]: 1 (1.9) n (%)
- SAEs: Nervous system disorders [5, 15]: 1 (1.9) n (%)
- SAEs: Psychiatric disorders [5, 15]: 1 (1.9) n (%)
- TEAE: Diarrhoea [5, 15]: 8 (15.4) n (%)
- TEAE: GI disorders [5, 15]: 29 (55.8) n (%)
- TEAE: Nausea [5, 15]: 24 (46.2) n (%)
- TEAE: Vomiting [5, 15]: 13 (25.0) n (%)
- Any TEAE [5, 16]: 43 (81.1) n (%)
- Any TEAE leading to discontinuation [5, 16]: 8 (15.1) n (%)
- Injection-site reaction [5, 16]: 2 (3.8) n (%)
- SAEs: Any [5, 16]: 3 (5.7) n (%)
- SAEs: GI disorders [5, 16]: 0 (0.0) n (%)
- SAEs: Injury, poisoning and procedural complications [5, 16]: 1 (1.9) n (%)
- SAEs: Neoplasms: benign, malignant and unspecified [5, 16]: 1 (1.9) n (%)
- SAEs: Nervous system disorders [5, 16]: 1 (1.9) n (%)
- SAEs: Psychiatric disorders [5, 16]: 0 (0.0) n (%)
- TEAE: Diarrhoea [5, 16]: 11 (20.8) n (%)
- TEAE: GI disorders [5, 16]: 31 (58.5) n (%)
- TEAE: Nausea [5, 16]: 23 (43.4) n (%)
- TEAE: Vomiting [5, 16]: 17 (32.1) n (%)
- Hypoglycaemia TEAEs (blood glucose ≤3.9 mmol/L [≤70 mg/dL]) ([5]; any group): No hypoglycaemia TEAEs
- AEs of acute or chronic pancreatitis ([5]; during the study): No AEs of acute or chronic pancreatitis were reported
- Deaths ([5]; during the study): No deaths
- Any TEAE [5, 17]: 129 (82.2) n (%)
- Any TEAE leading to discontinuation [5, 17]: 21 (13.4) n (%)
- Injection-site reaction [5, 17]: 10 (6.4) n (%)
- SAEs: Any [5, 17]: 8 (5.1) n (%)
- SAEs: GI disorders [5, 17]: 1 (0.6) n (%)
- SAEs: Injury, poisoning and procedural complications [5, 17]: 2 (1.3) n (%)
- SAEs: Neoplasms: benign, malignant and unspecified [5, 17]: 2 (1.3) n (%)
- SAEs: Nervous system disorders [5, 17]: 2 (1.3) n (%)
- SAEs: Psychiatric disorders [5, 17]: 1 (0.6) n (%)
- TEAE: Diarrhoea [5, 17]: 28 (17.8) n (%)
- TEAE: GI disorders [5, 17]: 86 (54.8) n (%)
- TEAE: Nausea [5, 17]: 61 (38.9) n (%)
- TEAE: Vomiting [5, 17]: 38 (24.2) n (%)
- Antibody formation: Treatment-emergent (titre ≥2) [6, 14]: 5 (9.6) n (%)
- Antibody formation: Treatment-emergent (titre ≥2) [6, 15]: 6 (11.5) n (%)
- Antibody formation: Treatment-emergent (titre ≥2) [6, 16]: 4 (7.5) n (%)
- Neutralizing antibodies [7]: no neutralizing antibodies were detected
- Mean changes from baseline in heart rate, temperature, systolic blood pressure or diastolic blood pressure [8]: no meaningful mean changes
- HbA1c reduction from baseline compared with once-daily liraglutide [9]: non‐inferior
